Each structure is given as a SMILES string. Where two headings read alike, the source gives them in different places. Where a SMILES comes first, the peptide text is derived from it. Some results are limits rather than exact numbers.

Assay type in all cases: biochemical
The target of one assay is T1, caspase-2 (Casp2) (Homo sapiens, UniProt P42575).
T1 sequence (P42575 170-333 limits assumed): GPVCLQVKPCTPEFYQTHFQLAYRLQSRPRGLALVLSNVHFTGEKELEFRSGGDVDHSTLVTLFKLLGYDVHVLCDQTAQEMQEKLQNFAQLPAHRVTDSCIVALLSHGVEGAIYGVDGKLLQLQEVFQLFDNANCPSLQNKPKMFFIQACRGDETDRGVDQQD
T1 sequence (P42575 348-452 limits assumed): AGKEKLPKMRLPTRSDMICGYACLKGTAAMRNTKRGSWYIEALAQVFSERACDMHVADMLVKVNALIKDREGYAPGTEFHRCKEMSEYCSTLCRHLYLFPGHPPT
Nature of the assay: Fluorometric enzyme inhibition assay, Casp2. The method, boiled down:
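In-house recombinant Casp2 in 100 mM MES pH 6.5, 150 mM NaCl, 0.1% CHAPS, 1.5% sucrose, 10 mM DTT. […] 384-well: 20 nM enzyme, 10 μM substrate, duplicate. 96-well: 5 nM, 25 μM, triplicate. AFC fluorescence (ex 400/em 505 nm) at 37 °C, 40 min point. Four-parameter IC50 fit, converted by Cheng–Prusoff.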

In assay [1] the target is T2, circularly permutated caspase-2 (cpCasp2) (Homo sapiens, UniProt P42575).
T2 sequence (P42575 1-452): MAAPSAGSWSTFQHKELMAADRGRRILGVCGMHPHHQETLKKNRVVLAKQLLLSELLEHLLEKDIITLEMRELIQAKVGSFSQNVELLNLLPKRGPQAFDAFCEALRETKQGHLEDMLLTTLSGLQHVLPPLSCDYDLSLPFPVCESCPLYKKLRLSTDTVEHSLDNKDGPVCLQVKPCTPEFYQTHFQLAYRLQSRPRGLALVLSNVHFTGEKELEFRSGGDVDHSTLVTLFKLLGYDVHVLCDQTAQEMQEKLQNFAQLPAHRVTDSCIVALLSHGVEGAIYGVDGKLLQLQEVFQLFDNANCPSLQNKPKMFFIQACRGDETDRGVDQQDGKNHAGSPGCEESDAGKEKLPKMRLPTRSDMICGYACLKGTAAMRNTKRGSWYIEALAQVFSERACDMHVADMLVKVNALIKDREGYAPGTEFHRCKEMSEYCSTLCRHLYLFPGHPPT
Kind of assay: Fluorometric enzyme inhibition assay, cpCasp2.

The next assay has as its target T3, caspase-3 (Casp3) (Homo sapiens, UniProt P42574).
T3 sequence (P42574 29-175 limits assumed): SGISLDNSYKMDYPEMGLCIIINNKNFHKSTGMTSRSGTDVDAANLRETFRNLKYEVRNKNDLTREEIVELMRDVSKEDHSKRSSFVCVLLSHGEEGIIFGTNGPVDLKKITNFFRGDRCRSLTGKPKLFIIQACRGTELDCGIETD
T3 sequence (P42574 176-277 limits assumed): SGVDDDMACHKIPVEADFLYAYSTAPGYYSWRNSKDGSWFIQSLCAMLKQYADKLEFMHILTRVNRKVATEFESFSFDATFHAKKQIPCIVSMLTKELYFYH
Kind of assay: Fluorometric enzyme inhibition assay, Casp3. The note with it: SEM. An outline of the steps: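 Recombinant Casp3 produced in house, 2 nM/well, in 100 mM HEPES pH 7.0, 150 mM NaCl, 0.1% CHAPS, 1.5% sucrose, 10 mM DTT. Preincubated with DMSO-diluted test compound 5 min, 37 °C. AcDEVD-AFC (Km 7.6 μM) at 5 μM (384-well, duplicate) or 10 μM (96-well, triplicate). Fluorescence ex 400/em 505 nm at 37 °C, 40 min reading. Four-parameter IC50 converted to Ki via Cheng–Prusoff.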

In general, Ki refers to a measure of affinity in units of concentration, obtained from inhibition or displacement. High values mean weaker binding, low ones tighter binding. Regarding `CC(=O)N[C@H](C(=O)N[C@@H](CC(=O)O)C(=O)N[C@H](C(=O)N[C@@H](C)C(=O)N[C@H](C=O)CC(=O)O)[C@@H](C)O)[C@@H](C)O` [compound 55, (4S,7S,10S,13S,16S)-7-(Carboxymethyl)-16-formyl-4,10-bis[(R)-1-hydroxyethyl]-13-methyl-2,5,8,11,14-pentaoxo-3,6,9,12,15-pentaazaoctadecan-18-oic acid] (Ac-TDTAD-aldehyde), the Ki was 0.0331 µM on caspase-2 (Casp2) (SEM), 0.0646 µM in assay [1] (SEM) and 0.0603 µM on caspase-3 (Casp3).

For the compound `CC(=O)NCCCC[C@H](NC(=O)[C@@H](NC(=O)[C@@H](NC(C)=O)[C@@H](C)O)C(C)C)C(=O)N[C@H](C=O)CC(=O)O` [compound 30, (4S,7S,10S,13S)-10-(4-Acetamidobutyl)-13-formyl-4-[(R)-1-hydroxyethyl]-7-isopropyl-2,5,8,11-tetraoxo-3,6,9,12-tetraazapentadecan-15-oic acid] (Ac-TVK(Ac)D-aldehyde), the Ki at caspase-2 (Casp2) (SEM) was 20 µM; in assay [1] (SEM) it was 20.9 µM; on caspase-3 (Casp3), 0.224 µM.

On to `CC(=O)N[C@H](C(=O)N1CCC[C@H]1C(=O)N[C@H](C=O)CC(=O)O)C(C)C` [compound 17, (S)-3-[(S)-1-(Acetyl-L-valyl)pyrrolidine-2-carboxamido]-4-oxobutanoic acid] (Ac-Val-Pro-Asp-aldehyde), for which the Ki is > 100 µM in assay [1] and 5.75 µM at caspase-3 (Casp3).

Take `CC(=O)NCCCC[C@H](NC(=O)[C@@H](NC(C)=O)C(C)C)C(=O)N[C@H](C=O)CC(=O)O` [compound 31, (S)-3-{(S)-6-Acetamido-2-[(S)-2-acetamido-3-methylbutanamido]hexanamido}-4-oxobutanoic acid] (Ac-Val-Lys(Ac)-Asp-aldehyde): the figures for the Ki on caspase-2 (Casp2) and at caspase-3 (Casp3) were > 100 µM and 9.55 µM, respectively.

For the origin of these results see article PMC9616052 (Archiv der Pharmazie, 2022).
